According to ChEMBL document CHEMBL6134769, “Discovery of N-substituted-2-oxoindolin benzoylhydrazines as c-MET/SMO modulators in EGFRi-resistant non-small cell lung cancer” (RSC Med Chem, 2025):
Activity calls are given as the source filed them. No cut-off for these calls is given here.

Tests used:
[1] = Antiproliferative activity against human HCC827 Gefitinib-resistant (GR) cells assessed as reduction in cell viability measured after 72 hrs by MTS assay
Protein smoothened [2] = molecular target: T1, Protein smoothened (Homo sapiens, UniProt Q99835); assay: Inhibition of SMO in human HCC827 Gefitinib-resistant (GR) cells assessed as reduction in GLI1 expression at antiproliferative IC50 measured after 72 hrs by Western blot analysis; type: functional, cell-based; conditions: HCC827 Gefitinib-resistant (GR) cell
T1 sequence (Q99835 whole entry, the tested form may be a part): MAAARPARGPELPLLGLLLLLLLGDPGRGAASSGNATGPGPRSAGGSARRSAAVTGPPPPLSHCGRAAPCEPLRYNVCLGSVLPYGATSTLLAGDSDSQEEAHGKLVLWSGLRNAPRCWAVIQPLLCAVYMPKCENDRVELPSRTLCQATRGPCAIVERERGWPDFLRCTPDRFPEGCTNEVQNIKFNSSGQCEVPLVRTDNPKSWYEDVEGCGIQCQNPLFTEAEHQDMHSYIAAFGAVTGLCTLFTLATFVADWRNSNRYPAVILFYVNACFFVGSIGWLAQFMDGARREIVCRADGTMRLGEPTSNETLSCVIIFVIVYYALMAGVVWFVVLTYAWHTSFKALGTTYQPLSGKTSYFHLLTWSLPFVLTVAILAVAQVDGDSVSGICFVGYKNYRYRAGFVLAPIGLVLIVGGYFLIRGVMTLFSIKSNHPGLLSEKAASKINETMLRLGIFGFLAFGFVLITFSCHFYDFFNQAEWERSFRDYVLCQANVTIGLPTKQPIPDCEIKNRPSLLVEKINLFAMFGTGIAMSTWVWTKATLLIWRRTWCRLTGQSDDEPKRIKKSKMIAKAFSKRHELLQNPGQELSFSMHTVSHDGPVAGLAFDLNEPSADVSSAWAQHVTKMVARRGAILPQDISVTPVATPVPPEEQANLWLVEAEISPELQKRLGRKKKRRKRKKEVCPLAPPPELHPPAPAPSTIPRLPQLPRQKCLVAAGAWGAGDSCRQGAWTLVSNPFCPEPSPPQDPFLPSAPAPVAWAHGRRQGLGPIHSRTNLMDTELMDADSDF

[3] = molecular target: Fibroblast growth factor receptor 1 (Homo sapiens) (UniProt P11362); assay: Inhibition of human N-terminal GST-fused FGFR1 cytoplasmic domain (398 to 822 (end)residues) expressed in baculovirus expression system at 20 uM measured after 1 hr in presence of peptide substrate and ATP by off-chip mobility shift assay relative to control
Outline: (§1)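 Off-chip mobility shift assay. Product and substrate peptides were separated; activity was taken as P/(P+S). Complete reaction was set as 0% inhibition and enzyme-free background as 100%. Run in triplicate, mean ± SD.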

[4] = Inhibition of human full-length N-terminal GST-fused SRC (1 to 536 (end)residues) expressed in baculovirus expression system at 20 uM measured after 1 hr in presence of peptide substrate and ATP by off-chip mobility shift assay relative to control; outline: as §1
[5] = molecular target: Platelet-derived growth factor receptor alpha (Homo sapiens) (UniProt P16234); assay: Inhibition of human N-terminal GST-fused PDGFRalpha cytoplasmic domain (550 to 1089 (end)residues) expressed in baculovirus expression system at 20 uM measured after 1 hr in presence of peptide substrate and ATP by off-chip mobility shift assay relative to control; outline: as §1
[6] = molecular target: Angiopoietin-1 receptor (Homo sapiens) (UniProt Q02763); assay: Inhibition of human N-terminal GST-fused TIE2 cytoplasmic domain (771 to 1124 (end)residues) expressed in baculovirus expression system at 20 uM measured after 1 hr in presence of peptide substrate and ATP by off-chip mobility shift assay relative to control; outline: as §1
[7] = molecular target: Epidermal growth factor receptor (Homo sapiens) (UniProt P00533); assay: Inhibition of human N-terminal GST-fused EGFR cytoplasmic domain (669 to 1210 (end)residues) expressed in baculovirus expression system at 20 uM measured after 1 hr in presence of peptide substrate and ATP by off-chip mobility shift assay relative to control; outline: as §1
Sequence of Epidermal growth factor receptor (Homo sapiens) (P00533 whole entry, the tested form may be a part): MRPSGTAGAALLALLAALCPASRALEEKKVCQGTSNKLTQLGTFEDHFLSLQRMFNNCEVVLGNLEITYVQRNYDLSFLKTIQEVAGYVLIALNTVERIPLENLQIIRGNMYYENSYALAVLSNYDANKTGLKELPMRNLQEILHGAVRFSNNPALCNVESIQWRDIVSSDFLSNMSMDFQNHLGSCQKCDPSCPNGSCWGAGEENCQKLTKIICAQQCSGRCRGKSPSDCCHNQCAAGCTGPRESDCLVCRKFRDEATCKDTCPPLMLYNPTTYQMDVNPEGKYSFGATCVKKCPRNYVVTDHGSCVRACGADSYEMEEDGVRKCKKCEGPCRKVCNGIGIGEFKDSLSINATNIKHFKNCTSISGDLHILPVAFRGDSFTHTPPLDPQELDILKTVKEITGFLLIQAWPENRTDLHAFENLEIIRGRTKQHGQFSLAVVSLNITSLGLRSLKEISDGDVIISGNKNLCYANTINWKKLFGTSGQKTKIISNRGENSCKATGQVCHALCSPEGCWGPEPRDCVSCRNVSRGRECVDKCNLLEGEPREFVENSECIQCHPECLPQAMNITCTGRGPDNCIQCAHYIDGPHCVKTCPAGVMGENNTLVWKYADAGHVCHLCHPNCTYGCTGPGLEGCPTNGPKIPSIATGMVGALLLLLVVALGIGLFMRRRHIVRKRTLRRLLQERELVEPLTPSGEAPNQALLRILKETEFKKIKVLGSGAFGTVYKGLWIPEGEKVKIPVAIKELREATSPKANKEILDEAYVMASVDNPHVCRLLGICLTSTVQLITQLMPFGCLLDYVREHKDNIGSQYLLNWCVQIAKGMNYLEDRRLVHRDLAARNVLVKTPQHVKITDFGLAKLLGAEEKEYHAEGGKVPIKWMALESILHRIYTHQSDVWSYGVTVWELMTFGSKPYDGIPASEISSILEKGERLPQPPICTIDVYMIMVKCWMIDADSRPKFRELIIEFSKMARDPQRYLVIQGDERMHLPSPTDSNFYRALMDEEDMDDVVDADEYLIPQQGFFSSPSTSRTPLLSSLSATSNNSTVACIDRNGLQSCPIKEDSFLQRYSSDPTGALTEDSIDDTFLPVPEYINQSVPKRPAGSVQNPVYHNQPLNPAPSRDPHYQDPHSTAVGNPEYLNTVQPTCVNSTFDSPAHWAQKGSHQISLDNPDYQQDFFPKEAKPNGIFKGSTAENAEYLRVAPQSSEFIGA

[8] = molecular target: Vascular endothelial growth factor receptor 2 (Homo sapiens) (UniProt P35968); assay: Inhibition of human N-terminal GST-fused KDR cytoplasmic domain (790 to 1356 (end)residues) expressed in baculovirus expression system at 20 uM measured after 1 hr in presence of peptide substrate and ATP by off-chip mobility shift assay relative to control; outline: as §1
Sequence of Vascular endothelial growth factor receptor 2 (Homo sapiens) (P35968 whole entry, the tested form may be a part): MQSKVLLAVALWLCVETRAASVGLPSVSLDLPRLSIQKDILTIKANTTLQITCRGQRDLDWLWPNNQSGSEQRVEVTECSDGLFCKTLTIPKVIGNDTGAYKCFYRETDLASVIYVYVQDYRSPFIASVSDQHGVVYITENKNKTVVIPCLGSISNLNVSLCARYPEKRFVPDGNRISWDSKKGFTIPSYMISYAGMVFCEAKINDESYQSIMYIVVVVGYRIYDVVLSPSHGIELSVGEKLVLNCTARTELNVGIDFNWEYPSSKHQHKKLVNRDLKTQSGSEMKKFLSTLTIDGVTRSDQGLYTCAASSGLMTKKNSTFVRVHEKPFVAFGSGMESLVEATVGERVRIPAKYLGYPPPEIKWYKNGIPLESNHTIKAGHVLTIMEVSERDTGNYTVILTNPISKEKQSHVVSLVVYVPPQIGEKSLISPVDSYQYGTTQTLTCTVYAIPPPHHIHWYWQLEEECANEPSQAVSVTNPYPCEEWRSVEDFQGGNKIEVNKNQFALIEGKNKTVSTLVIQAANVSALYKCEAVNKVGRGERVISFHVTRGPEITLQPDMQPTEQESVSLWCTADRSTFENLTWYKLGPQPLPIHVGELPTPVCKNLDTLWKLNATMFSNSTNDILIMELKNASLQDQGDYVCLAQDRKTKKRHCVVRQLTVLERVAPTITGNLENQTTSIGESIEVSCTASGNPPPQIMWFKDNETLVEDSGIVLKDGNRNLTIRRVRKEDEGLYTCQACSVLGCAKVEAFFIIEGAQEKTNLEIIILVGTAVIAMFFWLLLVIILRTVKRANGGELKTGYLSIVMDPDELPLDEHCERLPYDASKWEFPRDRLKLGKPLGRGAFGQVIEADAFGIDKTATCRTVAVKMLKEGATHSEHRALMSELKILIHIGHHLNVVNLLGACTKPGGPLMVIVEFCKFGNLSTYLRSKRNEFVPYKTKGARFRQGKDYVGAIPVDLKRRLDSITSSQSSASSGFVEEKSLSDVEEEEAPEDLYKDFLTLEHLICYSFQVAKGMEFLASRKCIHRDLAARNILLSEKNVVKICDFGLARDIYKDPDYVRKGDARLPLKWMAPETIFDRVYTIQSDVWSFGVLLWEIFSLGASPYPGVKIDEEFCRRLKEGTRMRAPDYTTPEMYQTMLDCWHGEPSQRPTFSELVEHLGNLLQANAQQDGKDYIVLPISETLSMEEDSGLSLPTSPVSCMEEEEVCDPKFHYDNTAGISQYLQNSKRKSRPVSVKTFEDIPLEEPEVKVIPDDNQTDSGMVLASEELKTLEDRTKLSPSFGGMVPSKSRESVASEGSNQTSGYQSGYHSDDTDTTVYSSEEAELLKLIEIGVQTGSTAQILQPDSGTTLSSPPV

[9] = molecular target: Tyrosine-protein kinase CSK (Homo sapiens) (UniProt P41240); assay: Inhibition of human full-length N-terminal GST-fused CSK (1 to 450 (end)residues) expressed in baculovirus expression system at 20 uM measured after 1 hr in presence of peptide substrate and ATP by off-chip mobility shift assay relative to control; outline: as §1
[10] = molecular target: T2, Ephrin type-B receptor 4 (Homo sapiens) (UniProt P54760); assay: Inhibition of human N-terminal GST-fused EPHB4 cytoplasmic domain (577 to 987 (end)residues) expressed in baculovirus expression system at 20 uM measured after 1 hr in presence of peptide substrate and ATP by off-chip mobility shift assay relative to control; outline: as §1
T2 sequence (whole entry): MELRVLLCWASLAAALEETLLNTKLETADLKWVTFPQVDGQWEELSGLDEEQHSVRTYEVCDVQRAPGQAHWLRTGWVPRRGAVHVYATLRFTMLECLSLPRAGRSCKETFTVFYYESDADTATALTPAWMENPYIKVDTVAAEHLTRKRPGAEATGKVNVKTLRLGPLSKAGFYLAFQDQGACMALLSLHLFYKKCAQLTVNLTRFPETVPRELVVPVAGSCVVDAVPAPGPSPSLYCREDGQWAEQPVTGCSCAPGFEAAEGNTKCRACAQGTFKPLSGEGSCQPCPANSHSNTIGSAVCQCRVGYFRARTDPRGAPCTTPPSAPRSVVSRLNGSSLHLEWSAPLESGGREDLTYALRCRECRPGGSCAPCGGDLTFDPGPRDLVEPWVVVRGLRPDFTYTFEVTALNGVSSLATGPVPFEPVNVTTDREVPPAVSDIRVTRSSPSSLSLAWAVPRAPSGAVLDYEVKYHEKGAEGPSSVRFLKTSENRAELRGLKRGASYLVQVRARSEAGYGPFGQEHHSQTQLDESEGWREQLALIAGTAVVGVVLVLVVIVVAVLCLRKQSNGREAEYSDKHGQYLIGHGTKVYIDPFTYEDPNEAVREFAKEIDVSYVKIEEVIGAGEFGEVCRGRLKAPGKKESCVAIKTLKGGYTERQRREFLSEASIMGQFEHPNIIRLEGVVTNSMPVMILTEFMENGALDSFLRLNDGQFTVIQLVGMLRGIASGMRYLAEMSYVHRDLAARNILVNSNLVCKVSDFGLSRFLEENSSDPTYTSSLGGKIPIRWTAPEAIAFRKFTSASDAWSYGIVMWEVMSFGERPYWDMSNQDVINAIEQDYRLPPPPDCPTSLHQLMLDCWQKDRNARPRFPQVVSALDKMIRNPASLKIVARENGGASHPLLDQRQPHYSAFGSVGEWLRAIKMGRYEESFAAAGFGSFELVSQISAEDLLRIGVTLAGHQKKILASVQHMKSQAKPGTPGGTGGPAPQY

[11] = molecular target: Tyrosine-protein kinase Lck (Homo sapiens) (UniProt P06239); assay: Inhibition of human full-length N-terminal GST-fused LCK (1 to 509 (end)residues) expressed in baculovirus expression system at 20 uM measured after 1 hr in presence of peptide substrate and ATP by off-chip mobility shift assay relative to control; outline: as §1
Sequence of Tyrosine-protein kinase Lck (Homo sapiens) (P06239 2-509 limits assumed): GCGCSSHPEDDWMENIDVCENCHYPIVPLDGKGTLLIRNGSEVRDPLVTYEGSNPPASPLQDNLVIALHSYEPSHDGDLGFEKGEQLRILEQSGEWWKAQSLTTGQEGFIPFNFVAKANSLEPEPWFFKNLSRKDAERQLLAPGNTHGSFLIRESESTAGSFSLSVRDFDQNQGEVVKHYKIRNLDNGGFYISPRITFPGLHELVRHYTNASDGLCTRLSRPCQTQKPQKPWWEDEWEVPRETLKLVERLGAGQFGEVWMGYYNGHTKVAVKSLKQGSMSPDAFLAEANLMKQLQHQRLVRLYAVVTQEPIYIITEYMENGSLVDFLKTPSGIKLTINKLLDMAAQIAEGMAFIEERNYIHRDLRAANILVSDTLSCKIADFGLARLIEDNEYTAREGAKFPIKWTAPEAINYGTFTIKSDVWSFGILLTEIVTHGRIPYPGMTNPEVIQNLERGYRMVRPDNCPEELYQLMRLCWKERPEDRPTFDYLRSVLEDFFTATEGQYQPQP

Protein smoothened [12] = molecular target: T1, Protein smoothened; assay: Inhibition of SMO in human PC9-OR cells assessed as reduction in GLI1 expression at antiproliferative IC50 measured after 72 hrs by Western blot analysis; type: functional, cell-based
[13] = molecular target: High affinity nerve growth factor receptor (Homo sapiens) (UniProt P04629); assay: Inhibition of human N-terminal GST-fused TRKA cytoplasmic domain (436 to 790 (end)residues) expressed in baculovirus expression system at 20 uM measured after 1 hr in presence of peptide substrate and ATP by off-chip mobility shift assay relative to control; outline: as §1
[14] = molecular target: Protein-tyrosine kinase 2-beta (Homo sapiens) (UniProt Q14289); assay: Inhibition of human full-length N-terminal GST-fused PYK2 (1 to 967 (end)residues) expressed in baculovirus expression system at 20 uM measured after 1 hr in presence of peptide substrate and ATP by off-chip mobility shift assay relative to control; outline: as §1
Sequence of Protein-tyrosine kinase 2-beta (Homo sapiens) (Q14289 whole entry, looked up, the tested form may be a part): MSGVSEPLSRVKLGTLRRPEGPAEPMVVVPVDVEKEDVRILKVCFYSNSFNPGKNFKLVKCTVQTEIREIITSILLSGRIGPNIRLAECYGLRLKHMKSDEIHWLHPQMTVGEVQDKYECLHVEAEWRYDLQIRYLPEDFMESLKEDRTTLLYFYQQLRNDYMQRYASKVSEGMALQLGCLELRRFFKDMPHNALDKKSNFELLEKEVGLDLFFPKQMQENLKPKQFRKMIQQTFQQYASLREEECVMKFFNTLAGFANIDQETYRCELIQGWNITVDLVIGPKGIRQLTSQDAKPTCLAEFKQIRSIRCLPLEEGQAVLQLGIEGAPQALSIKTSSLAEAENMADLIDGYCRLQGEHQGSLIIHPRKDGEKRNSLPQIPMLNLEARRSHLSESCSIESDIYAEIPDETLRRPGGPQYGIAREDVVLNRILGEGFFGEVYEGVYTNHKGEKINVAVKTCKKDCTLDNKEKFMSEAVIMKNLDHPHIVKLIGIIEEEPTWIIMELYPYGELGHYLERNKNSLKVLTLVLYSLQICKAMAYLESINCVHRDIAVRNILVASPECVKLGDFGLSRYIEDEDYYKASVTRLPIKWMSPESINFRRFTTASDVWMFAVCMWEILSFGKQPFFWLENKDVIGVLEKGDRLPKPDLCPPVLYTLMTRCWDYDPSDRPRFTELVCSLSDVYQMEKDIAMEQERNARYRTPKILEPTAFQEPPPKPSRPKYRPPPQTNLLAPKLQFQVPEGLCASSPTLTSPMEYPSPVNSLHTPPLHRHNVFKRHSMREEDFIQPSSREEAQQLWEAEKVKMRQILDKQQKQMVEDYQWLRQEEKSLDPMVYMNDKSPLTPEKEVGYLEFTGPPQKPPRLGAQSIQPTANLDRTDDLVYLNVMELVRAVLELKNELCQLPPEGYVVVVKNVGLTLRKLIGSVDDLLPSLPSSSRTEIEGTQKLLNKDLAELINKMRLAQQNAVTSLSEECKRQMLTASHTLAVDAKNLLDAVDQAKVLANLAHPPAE

[15] = Antiproliferative activity against human PC9-OR cells assessed as reduction in cell viability measured after 72 hrs by MTS assay

GLI1 expression reduction (qualitative) (Protein smoothened [2]) | inhibition [3] [%] | inhibition [4] [%] | inhibition [5] [%] | inhibition [6] [%] | inhibition [7] [%] | inhibition [8] [%] | inhibition [9] [%] | inhibition [10] [%] | inhibition [11] [%] | inhibition (Protein smoothened [12]) | inhibition [13] [%] | inhibition [14] [%] | SMILES | IC50 [1] [µM] | IC50 [15] [µM]
Active | 71.4 | 56.5 | 56.7 | 76.7 | 70.9 | 63.5 | 86.1 | 62.5 | 69.3 | Active | 64.3 | 48.5 | Cc1ccc(NC(=O)CN2C(=O)/C(=N\NC(=O)c3cc(Br)ccc3O)c3ccc(Br)cc32)cc1 | 4.34 | 2.08
Active | 91.7 | 49.3 | 76.2 | 93.1 | 85.2 | 81.4 | 93.5 | 93.3 | 84.8 | Active | 80 | 49.9 | Cc1ccc(NC(=O)CN2C(=O)/C(=N\NC(=O)c3cc(Br)ccc3O)c3ccccc32)cc1 | 10.7 | 9.51
Active | 81.6 | 50.7 | 63.3 | 89.5 | 69.3 | 61.2 | 82.9 | 70.8 | 66.8 | Active | 65.9 | 45.1 | O=C(CN1C(=O)/C(=N\NC(=O)c2cc(Br)ccc2O)c2c(Br)cccc21)Nc1ccc([N+](=O)[O-])cc1 | 3.52 | 4.05
Active | 71.8 | 64.3 | 56.5 | 76.7 | 72.9 | 66.6 | 82.1 | 63 | 71.5 | Active | 66.9 | 49.7 | Cc1ccc(NC(=O)CN2C(=O)/C(=N\NC(=O)c3cc(Br)ccc3O)c3ccc(Cl)cc32)cc1 | 5.16 | 2.27
